Sampled rows, rich in hits. Any-hit rate of the full collection: about 2%.
NR2E3 ag-1 = human photoreceptor-specific nuclear receptor agonism; Q9Y5X4; CHO-S Gal4-NCOR/VP16-NR2E3 two-hybrid, luciferase; inhibition of corepressor binding, % at 3.98 µM; actives 0.35% (n = 360,000); AID 602229;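 active = inhibition above the mean of all tested compounds plus 3 SD, cut at about 70% in these data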;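 also: higher means lower luciferase signal from less NR2E3 corepressor binding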
Target sequence (Q9Y5X4 whole entry, looked up, the tested form may be a part): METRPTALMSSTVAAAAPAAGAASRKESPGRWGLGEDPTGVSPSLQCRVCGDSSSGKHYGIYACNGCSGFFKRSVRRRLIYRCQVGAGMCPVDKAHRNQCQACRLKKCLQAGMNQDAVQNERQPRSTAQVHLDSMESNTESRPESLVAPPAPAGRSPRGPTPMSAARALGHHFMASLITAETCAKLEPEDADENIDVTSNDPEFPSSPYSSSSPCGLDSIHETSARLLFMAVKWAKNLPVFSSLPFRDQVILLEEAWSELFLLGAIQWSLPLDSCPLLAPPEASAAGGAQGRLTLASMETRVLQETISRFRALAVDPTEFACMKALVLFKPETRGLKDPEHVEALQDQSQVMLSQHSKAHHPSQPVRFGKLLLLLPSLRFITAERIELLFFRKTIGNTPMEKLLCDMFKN
T cell HTS = T cell immune modulators affecting CD8 T cell-vesicle binding; 2C CD8+ T cell-vesicle binding, flow cytometry; stronger effect = lower value; response (vesicle binding), % at 7 µM; actives 0.068% (n = 330,000);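 active = response, share of CD8 T cells binding vesicles, and their 90th percentile fluorescence all below set limits, cut at about 80% in these data, passing the limit was not always enough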;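 also: values below 100% mean blocked vesicle binding to the CD8+ T cells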
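Read-out – percent CD8+ FL2 mean versus row control · System – murine 2C transgenic CD8+ T lymphocytes · Times – 1.5 h cell–vesicle binding at 37 °C, then 20 min icy labelling · Control set – naked vesicles low, QL9 vesicles with vehicle high · Detection – cytometric PE anti-B7-1 and Alexa647 anti-CD8 signals after 1% paraformaldehyde fixation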
Myeloid diff 2 = promotes myeloid progenitor differentiation. ER-HoxA9 myeloid progenitors, lysozyme-GFP differentiation, flow cytometry. actives 1% (n = 360,000). calls only at 10 µM;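 active = normalized GFP-positive differentiation at or above the plate's own cutoff, the solvent-only control mean plus 3 SD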;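 also: cells exposed to compound for four days before flow analysis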
NR2E3 ag-2 = activates human photoreceptor nuclear receptor NR2E3; GST-NR2E3/biotin-RetCOR TR-FRET, 1536-well; inhibition of corepressor binding, % at 4.78 µM; actives 0.12% (n = 320,000);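 active = percent inhibition above the cutoff of mean plus 3 SD of all tested compounds, set per screening campaign, cut at about 20% in these data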
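Assay system: NR2E3–RetCOR corepressor complex. Quantity: 1.35 nM GST-NR2E3. Buffer or medium: pH 7.5 Tris-based buffer. Reagent: biotinylated RetCOR corepressor at 7 nM final. Schedule: 5 h at 4 °C. Detection: TR-FRET, emission read at 617 and 671 nm. Replicates: one well per compound, singlicate testing.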
FXN GAA850 act = activators of GAA850 frataxin (FXN) promoter; HEK293 lucGAA850 FXN promoter luciferase reporter, 24 h; percent of 10 µM SAHA response; activation, % at 6 µM; actives 0.56% (n = 360,000);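 active = activation above the average of all compounds screened plus 3 SD, cutoff fixed separately per campaign, cut at about 7.5% in these data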
GAA30 counter = GAA30 FXN promoter activation counter-screen; actives 66% (n = 1,900); shares compounds with FXN GAA850 act; HEK293 lucGAA30 FXN promoter luciferase, 24 h; DMSO = 0%, 5 µM ipriflavone = 100%; activation, % at 6 µM;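 active = mean activation above the mean of solvent-only control wells plus 3 SD, cut at about 22% in these data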;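 also: counterscreen of GAA850 promoter hits where activity marks nonselective or luminescence artifacts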
FXN GAA850 conf = confirmation of GAA850 frataxin (FXN) promoter activators; activation, % at 6 µM; actives 86% (n = 1,900); HEK293 lucGAA850 FXN promoter luciferase reporter, 24 h; 100% = activation by SAHA; shares compounds with FXN GAA850 act; AID 588351;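 active = mean activation above a set limit taken from the primary screen, cut at about 8% in these data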
Large screens that a line does not name were inactive (follow-up assays come after a bar, where shown).

COc1ccccc1CN(Cc1nc2ccccc2c(=O)[nH]1)C(=O)Nc1ccccc1C	none
Cn1c(SCC(=O)N2CCCC2)nc2ccccc21	none
Cn1c(/C=N/Nc2nc3ccccc3[nH]2)nc2ccccc21	FXN GAA850 act 8.5 | GAA30 counter inactive | FXN GAA850 conf inactive
O=C(Nc1c(-c2ccc(Cl)cc2)[nH][nH]c1=O)c1ccccc1Cl	none (no result: T cell HTS, NR2E3 ag-2, FXN GAA850 act)
COc1ccc2c(c1)OC[C@H]1[C@H]2N2C(=O)CN(CCc3c[nH]c4ccccc34)C(=O)[C@@]2(C)[C@H]1c1ccccc1	FXN GAA850 act 7.8 | GAA30 counter 22 | FXN GAA850 conf 18
COc1cc(OC)cc(C(=O)NCC(=O)OCc2ccc(Cl)c(Cl)c2)c1	none
CCCCNc1nc(N)nc(-c2cc(Cl)ccc2O)n1	FXN GAA850 act 14 | GAA30 counter 133 | FXN GAA850 conf 73
Cc1cccc2sc(N3CCN(C(=O)C4COc5ccccc5O4)CC3)nc12 (stereo not given)	none
CC1(C(=O)NS(=O)(=O)c2ccc(Cl)s2)CCN1C(=O)Cc1ccccc1Cl (stereo not given)	none (no result: T cell HTS, NR2E3 ag-2)
COC(=O)CN1C(=O)C(C)=C(c2ccc(C)cc2)S1(=O)=O	FXN GAA850 act 13.5 (no result: T cell HTS) | GAA30 counter 26.1 | FXN GAA850 conf 8.2
Cc1ccc(CNc2ccc3c(c2)ncn3C(C)(C)C)cc1	FXN GAA850 act 10.0 | GAA30 counter 107 | FXN GAA850 conf 37
CC(C)C[C@@]12C(=O)N(c3cccc(F)c3)C(=O)N1[C@H](c1ccc(Cl)cc1)[C@@H]1C(=O)N(C3CCCCC3)C(=O)[C@@H]12	FXN GAA850 act 16 | GAA30 counter 25 | FXN GAA850 conf 14
CN1CCc2c(sc3c2c(=O)n(-c2ccc(Cl)cc2)c2nncn32)C1	none
CC[C@@]1(C(=O)OC)N[C@H](CN(C)C(=O)Nc2ccc(OC)cc2)[C@@H]2C(=O)N(Cc3ccccc3)C(=O)[C@@H]21	FXN GAA850 act 17 (no result: NR2E3 ag-2) | GAA30 counter 84 | FXN GAA850 conf 24
COc1cc2c(cc1OC)-c1cc(NC3CCCCCCC3)nc(=O)n1CC2	FXN GAA850 act 8.1 | GAA30 counter inactive | FXN GAA850 conf 13
C[C@H](CO)N1C[C@H](C)[C@H](CN(C)Cc2cccc(O)c2)OCc2ccccc2-c2c(n(C)c3ccccc23)C1=O	none (no result: T cell HTS, NR2E3 ag-2)
CCCCNc1ccc(C(F)(F)F)cc1S(=O)(=O)NCCc1ccc(F)cc1	FXN GAA850 act 12 (no result: T cell HTS, NR2E3 ag-2) | GAA30 counter 33 | FXN GAA850 conf 17
CN(CC(=O)NCc1ccco1)S(=O)(=O)c1ccc(F)cc1	none
Cc1nn2cc(-c3ncc(C(F)(F)F)cc3Cl)cnc2c1Br	FXN GAA850 act 10.0 | GAA30 counter 54 | FXN GAA850 conf 20
O=C(CN1C(=O)NC2(CCCCCCC2)C1=O)N1CCc2ccccc2C1	none
CCCCn1cnc2c(SCc3ccccc3F)nc(N)nc21	FXN GAA850 act 8.3 (no result: T cell HTS, NR2E3 ag-2) | GAA30 counter 56.6 | FXN GAA850 conf 25.4
CCOC(=O)Cc1csc(SCn2nnc3ccccc3c2=O)n1	none
C=CCOC(=O)C1=C(C)NC(C)=C(C(=O)OCC=C)C1c1cn(-c2ccccc2)nc1-c1ccco1	FXN GAA850 act 13 | GAA30 counter inactive | FXN GAA850 conf inactive
N#CCn1c2ccccc2c2nc3ccccc3nc21	FXN GAA850 act 9.3 | GAA30 counter 52 | FXN GAA850 conf 18
COCCn1c(C)cc(C(=O)Cn2nc(C(=O)O)c3ccccc3c2=O)c1C	FXN GAA850 act 9.4 | GAA30 counter 98 | FXN GAA850 conf 35
C=CCn1c(SCC(N)=O)nc2scc(-c3ccc(C)o3)c2c1=O	FXN GAA850 act 8.2 | GAA30 counter 127.9 | FXN GAA850 conf 43.3
C=CCn1c(N)c(C(=O)NCCC2=CCCCC2)sc1=S	FXN GAA850 act 7.6 | GAA30 counter 92 | FXN GAA850 conf 35
CC(C)C[C@@]12C(=O)N(c3cccc(F)c3)C(=O)N1[C@H](c1ccc(F)cc1)[C@@H]1C(=O)N(C3CCCCC3)C(=O)[C@@H]12	FXN GAA850 act 12 | GAA30 counter inactive | FXN GAA850 conf 14
